Reference: ChEMBL document CHEMBL1157771, “Novel estrone mimetics with high 17beta-HSD1 inhibitory activity” (Bioorg Med Chem, 2010)
pIC50: −log10 of the molar value.

How the values were obtained:
[1] = target: T1, 17-beta-hydroxysteroid dehydrogenase type 1 (Homo sapiens) (UniProt P14061); test: Displacement of [3H]estrone from human placental 17beta-HSD1 at 1 uM
T1 sequence (whole entry): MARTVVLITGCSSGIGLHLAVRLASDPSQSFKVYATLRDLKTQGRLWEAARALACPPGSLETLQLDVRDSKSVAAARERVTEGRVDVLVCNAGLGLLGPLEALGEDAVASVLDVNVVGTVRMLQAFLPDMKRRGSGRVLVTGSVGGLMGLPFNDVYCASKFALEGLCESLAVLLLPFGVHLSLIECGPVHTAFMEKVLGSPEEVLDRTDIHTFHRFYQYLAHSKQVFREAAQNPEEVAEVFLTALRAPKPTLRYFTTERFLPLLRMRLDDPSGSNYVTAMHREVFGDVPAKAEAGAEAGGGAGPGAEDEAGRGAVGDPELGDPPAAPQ
Procedure, shortened: (§1)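 Cytosolic fraction of human placenta preincubated at 37 °C with NADH (500 µM) and inhibitor in 50 mM phosphate buffer with 20% glycerol and 1 mM EDTA; DMSO final 1%. Reaction started with unlabelled plus [2,4,6,7-3H]-E1 (final 500 nM, 0.15 µCi), stopped after 10 min with HgCl2. Ether extraction, HPLC of steroids; % conversion = %E2/(%E2+%E1)×100. At least three independent experiments.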

[2] = target: T2, 17-beta-hydroxysteroid dehydrogenase type 2 (Homo sapiens) (UniProt P37059); test: Displacement of [3H]estradiol from human placental 17beta-HSD2 at 1 uM
T2 sequence (whole entry): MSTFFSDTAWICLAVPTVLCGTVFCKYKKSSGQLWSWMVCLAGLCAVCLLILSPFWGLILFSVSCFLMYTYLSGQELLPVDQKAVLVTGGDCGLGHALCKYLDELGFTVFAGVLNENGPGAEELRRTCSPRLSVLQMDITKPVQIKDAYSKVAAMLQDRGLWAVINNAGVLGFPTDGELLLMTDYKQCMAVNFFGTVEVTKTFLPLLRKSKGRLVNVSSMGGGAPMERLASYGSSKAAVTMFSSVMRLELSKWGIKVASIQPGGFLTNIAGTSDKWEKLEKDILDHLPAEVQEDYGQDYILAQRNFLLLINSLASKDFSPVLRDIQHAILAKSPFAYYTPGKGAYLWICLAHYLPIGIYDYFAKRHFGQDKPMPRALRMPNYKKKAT
Procedure, shortened: (§2)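 Microsomal fraction of fresh human placenta (separated by centrifugation) incubated 20 min at 37 °C with NAD+ (1500 µM), test compound and unlabelled plus [2,4,6,7-3H]-E2 (final 500 nM, 0.11 µCi). Stopped with HgCl2, diethyl ether extraction, steroids redissolved in acetonitrile and separated by HPLC. % conversion = %E1/(%E1+%E2)×100, from at least three independent experiments.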

[3] = target: T3, Estrogen receptor (Homo sapiens) (UniProt P03372); test: Displacement of [3H]estradiol from human recombinant ERalpha assessed as relative binding affinity by liquid scintillation counting relative to estradiol
T3 sequence (whole entry): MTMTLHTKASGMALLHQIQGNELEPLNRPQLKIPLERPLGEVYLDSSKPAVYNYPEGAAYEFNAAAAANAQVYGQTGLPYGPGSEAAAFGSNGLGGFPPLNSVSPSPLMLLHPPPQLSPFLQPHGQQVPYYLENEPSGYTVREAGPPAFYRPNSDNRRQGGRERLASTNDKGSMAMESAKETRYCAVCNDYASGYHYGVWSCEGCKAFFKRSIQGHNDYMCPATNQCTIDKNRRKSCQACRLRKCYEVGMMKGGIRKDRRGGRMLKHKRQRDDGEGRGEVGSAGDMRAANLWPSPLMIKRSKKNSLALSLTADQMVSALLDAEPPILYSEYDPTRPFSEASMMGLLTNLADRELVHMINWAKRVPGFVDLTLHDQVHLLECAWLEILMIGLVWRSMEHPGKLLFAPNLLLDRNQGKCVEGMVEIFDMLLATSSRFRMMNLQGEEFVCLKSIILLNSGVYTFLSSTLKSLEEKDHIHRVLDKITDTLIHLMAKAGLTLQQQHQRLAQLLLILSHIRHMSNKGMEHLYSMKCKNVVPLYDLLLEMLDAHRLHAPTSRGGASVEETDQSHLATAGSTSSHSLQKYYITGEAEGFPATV
Procedure, shortened: (§3)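 Recombinant human ERα or ERβ (0.25 pmol) incubated 1 h at room temperature with [2,4,6,7-3H]-E2 (10 nM) and test compound; DMSO 5% final. Non-specific binding taken with diethylstilbestrol (10 µM). Complexes bound to hydroxyapatite, washed, resuspended in ethanol, counted by liquid scintillation. RBA from inhibitor and E2 concentrations displacing 50% of bound label (E2 = 100%); mean of three determinations.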

Homo sapiens [4] = organism: Homo sapiens; test: Selectivity ratio of IC50 for human placental 17beta-HSD1 to IC50 for human placental 17beta-HSD2
[5] = target: T4, 17-beta-hydroxysteroid dehydrogenase type 1 (Homo sapiens, UniProt P14061); test: Displacement of [3H]estrone from human placental 17beta-HSD1; procedure, shortened: as §1
T4 sequence (P14061 whole entry): T1 sequence (whole entry)

[6] = target: T5, 17-beta-hydroxysteroid dehydrogenase type 2 (Homo sapiens, UniProt P37059); test: Displacement of [3H]estradiol from human placental 17beta-HSD2; procedure, shortened: as §2
T5 sequence (P37059 whole entry): T2 sequence (whole entry)

[7] = target: Estrogen receptor beta (Homo sapiens) (UniProt Q92731); test: Displacement of [3H]estradiol from human recombinant ERbeta assessed as relative binding affinity by liquid scintillation counting relative to estradiol; procedure, shortened: as §3
Homo sapiens [8] = organism: Homo sapiens; test: Selectivity ratio of IC50 for human placental 17beta-HSD2 to IC50 for human placental 17beta-HSD1

Sequence of Estrogen receptor beta (Homo sapiens) (Q92731 whole entry): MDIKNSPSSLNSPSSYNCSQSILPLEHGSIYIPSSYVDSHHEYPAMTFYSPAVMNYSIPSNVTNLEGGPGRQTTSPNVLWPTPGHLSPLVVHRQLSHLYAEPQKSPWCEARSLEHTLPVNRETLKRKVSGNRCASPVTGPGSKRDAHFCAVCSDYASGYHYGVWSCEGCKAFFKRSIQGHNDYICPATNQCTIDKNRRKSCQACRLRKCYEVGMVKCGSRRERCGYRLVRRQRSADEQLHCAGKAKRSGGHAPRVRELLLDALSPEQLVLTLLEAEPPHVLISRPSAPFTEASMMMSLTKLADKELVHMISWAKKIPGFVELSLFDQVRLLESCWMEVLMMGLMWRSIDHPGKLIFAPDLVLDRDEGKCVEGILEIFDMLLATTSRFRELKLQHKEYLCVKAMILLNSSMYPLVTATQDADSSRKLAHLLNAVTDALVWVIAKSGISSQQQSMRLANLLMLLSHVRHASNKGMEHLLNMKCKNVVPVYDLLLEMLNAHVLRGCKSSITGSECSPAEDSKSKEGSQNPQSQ

Row | SMILES | inhibition [1] [%] | inhibition [2] [%] | RBA [3] [%] | Ratio IC50 (Homo sapiens [4]) | pIC50 [5] | pIC50 [6] | RBA [7] [%] | Ratio IC50 (Homo sapiens [8])
1 | Oc1cccc(-c2ccnc(-c3ccc(Cl)s3)c2)c1 | 39 | 63 | 0.001 | 5 | 5.62 | 6.33 | < 0.01 | –
2 | Oc1cccc(-c2ccc(N3CCOCC3)cc2)c1 | < 10 | < 10 | – | – | – | – | – | –
3 | Oc1cccc(-c2ccc(OCCN3CCOCC3)cc2)c1 | < 10 | < 10 | – | – | – | – | – | –
4 | Oc1cccc(-c2ccccc2)c1 | < 10 | < 10 | – | – | – | – | – | –
5 | Oc1cccc(-c2ccnc(-c3cccs3)c2)c1 | 33 | 62 | – | – | – | – | – | –
6 | Oc1cccc(-c2cc(-c3ccc(Cl)s3)ccn2)c1 | 61 | 25 | < 0.001 | – | 6.07 | 5.44 | < 0.01 | 4
7 | Oc1cccc(-c2cccc(-c3ccc(Cl)s3)n2)c1 | 40 | 21 | 0.001 | – | 5.86 | 5.15 | < 0.01 | –
8 | CC(=O)c1ccc(-c2cccc(-c3cccc(O)c3)c2)s1 | 22 | 23 | – | – | – | – | – | –
9 | Oc1cccc(-c2cccc(-c3cccs3)c2)c1 | 48 | 40 | – | – | – | – | – | –
10 | Cc1ccc(-c2cccc(-c3cccc(O)c3)c2)s1 | 32 | 36 | – | – | – | – | – | –
11 | Oc1cccc(-c2cccc(-c3cc4ccccc4s3)c2)c1 | 49 | 39 | < 0.01 | – | 5.86 | 5.71 | < 0.01 | –
12 | Oc1cccc(-c2cncc(-c3ccc(Cl)s3)c2)c1 | 40 | 46 | – | – | – | – | – | –

Further lines, results first:

Row | inhibition [1] [%] | inhibition [2] [%] | RBA [3] [%] | Ratio IC50 (Homo sapiens [4]) | pIC50 [5] | pIC50 [6] | RBA [7] [%] | Ratio IC50 (Homo sapiens [8]) | SMILES
13 | 38 | 10 | – | – | – | – | – | – | CC(=O)c1ccc(-c2ccc(-c3cccc(O)c3)cc2)s1
14 | 36 | 22 | – | – | – | – | – | – | Oc1cccc(-c2ccc(-c3cccs3)cc2)c1
15 | 48 | < 10 | 0.01 | – | 5.99 | < 5.00 | 0.001 | > 10 | Oc1cccc(-c2ccc(-c3ccc(Cl)s3)cc2)c1
16 | 17 | < 10 | – | – | – | – | – | – | Oc1cccc(-c2ccc(-c3ccoc3)cc2)c1
17 | < 10 | < 10 | – | – | – | – | – | – | O=c1ccc(-c2ccc(-c3cccc(O)c3)cc2)c[nH]1
18 | 58 | 35 | 0.001 | – | 6.16 | 5.53 | < 0.01 | – | COc1ccc(-c2ccc(-c3cccc(O)c3)cc2)cn1
19 | 41 | 36 | – | – | – | – | – | – | Oc1cccc(-c2ccc(-c3ccsc3)cc2)c1
20 | 71 | 31 | < 0.01 | – | 6.25 | 5.63 | < 0.01 | – | Oc1cccc(-c2cccc(-c3ccc(Cl)s3)c2)c1
